Common to all, as to type: functional, cell-based
One assay concerns A549. The assay can be described thus: Cytotoxicity against human A549 cells by SRB method. Summed up:
(§1)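 SRB assay on A-549 (human lung adenocarcinoma) and BEL-7402 (human hepatocellular carcinoma) cells, run by standard protocol with pseudolaric acid B as positive control. Values are reported as IC50 in molar units.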
(In general: In SRB staining, fixed cells bind dye roughly in proportion to their protein.)

In a further assay the test system is P388. The assay can be described thus: Cytotoxicity against mouse P388 cells by MTT method. In a few lines:
(§2)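 MTT assay on P388 (murine leukemia) and HL-60 (human leukemia) cells, run by standard protocol with pseudolaric acid B as positive control. Values are reported as IC50 in molar units.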
For orientation: Tetrazolium assays rely on reduction of a dye to a coloured formazan, in cell work by metabolically active cells.

The test system of another assay is Bel-7402. The assay can be described thus: Cytotoxicity against human Bel-7402 cells by SRB method. In a few lines:
as §1

Another assay concerns HL-60. The assay can be described thus: Cytotoxicity against human HL-60 cells by MTT method. Summed up: as §2

Each structure is given as a SMILES string.

On to `CCN(CC)C[C@@H]1C(=O)O[C@H]2C[C@H](C)[C@@H](CO)[C@H]21` [GELSEBAMINE], for which the IC50 in the assay with A549 was found to be 0.634 µM.

Regarding `CON1C(=O)[C@@]2(C[C@@H]3N=C([C@@H](C)C[C@H]4C(=O)OC[C@H]5[C@@H]4[C@@H](O)C[C@@H]5C)[C@@H]4[C@@H](O)[C@H]2OC[C@@H]43)c2ccccc21`, the half-inhibitory concentration (IC50) in the assay with P388, in the assay on Bel-7402, in the assay on HL-60 and in the assay with A549 was more than 10 µM in each case.

In the case of `CON1C(=O)[C@@]2(C[C@@H]3N=C([C@H](C)C[C@@H]4C(=O)O[C@H]5C[C@H](C)[C@@H](CO)[C@H]54)[C@@H]4[C@@H](O)[C@H]2OC[C@@H]43)c2ccccc21`, the IC50 in the assay on P388, with Bel-7402, in the assay on HL-60 and in the assay on A549 was more than 10 µM each time.

In the case of `C=C[C@@]12CN(C)C3C1[C@@]1(C(=O)N(C[C@@H]4C(=O)O[C@H]5C[C@H](C)[C@@H](CO)[C@H]54)c4ccccc41)[C@H]1C[C@@H]2[C@@H]3CO1` [GELSEBANINE], the IC50 in the assay with P388, in the assay with Bel-7402, in the assay with HL-60 and in the assay on A549 was more than 10 µM throughout.

In general, IC50 refers to the concentration that inhibits the measured activity by half. Read a high IC50 as weaker potency.

The values are drawn from ChEMBL document CHEMBL1158061, “Alkaloids from Gelsemium elegans” (J Nat Prod, 2006).
